From PubChem BioAssay
PfM18AAP inh = blocks P. falciparum M18 aspartyl aminopeptidase. recombinant PfM18AAP, H-Glu-NHMec fluorogenic cleavage. inhibition, % at 7.35 µM. 290,000 compounds, 1.2% hits. AID 1822;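 active = inhibition above the campaign mean inhibition over all tested compounds plus 3 SD, cut at about 28% in these data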
ZTA counter = ZTA (EBV) inhibition in EBNA-1 counter-screen | P03206 | ZTA-DNA binding, fluorescence polarization | inhibition, % at 11 µM | 320,000 compounds, 0.15% hits; in the data active = inhibition above about 33%
Target sequence (P03206 whole entry, looked up): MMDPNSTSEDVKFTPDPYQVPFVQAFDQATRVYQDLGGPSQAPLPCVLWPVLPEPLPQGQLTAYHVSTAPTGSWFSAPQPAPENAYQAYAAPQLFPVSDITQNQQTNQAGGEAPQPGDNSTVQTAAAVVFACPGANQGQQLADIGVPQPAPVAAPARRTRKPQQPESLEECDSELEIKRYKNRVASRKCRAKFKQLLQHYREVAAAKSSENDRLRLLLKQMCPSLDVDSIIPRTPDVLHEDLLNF
PfGluPho inh = PfG6PD (Plasmodium falciparum) enzyme inhibition | PfGluPho enzyme, NADPH resazurin-diaphorase fluorescence | inhibition, % at 20 µM | 350,000 compounds, 0.78% hits | AID 504690;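 active = inhibition reaching at least a set limit at 20 µM in the primary screen, cut at about 59% in these data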
Apaf-1 inh = inhibitors of human Apaf-1 apoptosome | reconstituted apoptosome caspase-3 activity, DEVD-Rh110 fluorescence | 330,000 compounds, 0.71% hits | O14727 | inhibition, % at 20 µM | AID 489030; active = inhibition of at least 40% at 20 µM
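Medium: Hepes buffer, pH 7.5 / System: biochemical Apaf-1 apoptosome reconstitution / Measured by: Rh110 fluorescence, excitation 480 nm, emission 540 nm / Times: compound with Apaf-1, dATP, procaspase-3 30 min, then 50 min reaction, room temperature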
EBNA-1 inh = blocks EBNA-1 binding to DNA | EBNA-1 DNA binding, fluorescence polarization | inhibition, % at 14.8 µM | 300,000 compounds, 0.34% hits | AID 1950; in the data active = inhibition above about 28%
UBC13 polyUb = human UBC13 polyubiquitination inhibition; inhibition, % at 20 µM; P61088; AID 485273; UBC13 polyubiquitin chain formation, TR-FRET; 330,000 compounds, 0.47% hits; in the data active = inhibition above about 45%, passing the limit was not always enough
Target sequence (P61088 whole entry, looked up): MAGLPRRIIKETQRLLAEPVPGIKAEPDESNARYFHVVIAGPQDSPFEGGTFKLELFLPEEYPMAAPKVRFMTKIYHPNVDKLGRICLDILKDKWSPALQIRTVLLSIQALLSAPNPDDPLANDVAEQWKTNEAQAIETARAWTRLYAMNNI
EBNA-1 inh conf = EBNA-1 (EBV) inhibition, confirmation | shares compounds with EBNA-1 inh | Recombinant EBNA-1 DBD, Cy5-DNA fluorescence polarization | AID 2292 | 830 compounds, 35% hits | inhibition, % at 14.8 µM;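 active = mean inhibition across replicates above a set limit taken from the earlier primary screen, cut at about 28% in these data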
ZTA DNA inh trip = ZTA (EBV) inhibition, triplicate counter-screen. inhibition, % at 11.1 µM. Zta-ZRE DNA binding, Cy5 fluorescence polarization. 830 tested, under 10 active. shares compounds with EBNA-1 inh;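 active = mean inhibition over triplicates above a set limit taken from the primary EBNA-1 screen, cut at about 37% in these data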;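 also: purified full length Zta protein with Cy5 labeled ZRE DNA probe; inhibitors lower polarization by freeing the labeled DNA probe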
A number is an active result; 0 = inactive; ? = inconclusive; - = no result shown. Compounds with a hit are over-represented: about 2.9% of the library has one in this group of screens.

SMILES | PfM18AAP inh | ZTA counter | PfGluPho inh | Apaf-1 inh | EBNA-1 inh | UBC13 polyUb | EBNA-1 inh conf | ZTA DNA inh trip
CN(C)c1cc[n+](/C(C(=S)Nc2ccc(SC(F)F)cc2)=C(/[O-])c2ccccc2)cc1 | 0 | 0 | 0 | 0 | 58 | 0 | 43 | 0
O=C(CSc1ncn[nH]1)NCc1ccc(Cl)cc1 | 0 | 0 | 0 | 0 | 0 | 0 | - | -
CC(C)c1nnc(NC(=O)c2nc(S(=O)(=O)Cc3ccccc3)ncc2Cl)s1 | 0 | 0 | 0 | 0 | 0 | 0 | - | -
O=C1/C(=C\c2ccc(O)cc2)SC(=S)N1c1cccnc1 | 0 | 0 | 0 | 0 | 31 | 0 | 0 | 0
Cc1[nH]nc2c1C(c1c[nH]c3ccccc13)C(C#N)=C(N)O2 (stereo unspecified) | 0 | 0 | 0 | 0 | 0 | 0 | - | -
CCNc1nc(=S)nc(NCc2ccccc2)[nH]1 | 0 | 0 | - | 0 | 0 | 0 | - | -
O=C1C2C3C=CC(CC3)C2C(=O)N1c1ccc(Cl)cc1Cl (stereo unspecified) | 0 | 0 | 0 | 0 | 0 | 0 | - | -
CCCN1C(=O)COc2ccc(C(=O)c3ccccc3C(=O)O)cc21 | 0 | 0 | 0 | 0 | 0 | 0 | - | -
CCOc1ccc(C(=O)NCCCCNC(=O)c2ccc(OCC)cc2)cc1 | 0 | 0 | 0 | 0 | 28 | 0 | 0 | 0
CCc1nnc(NC(=O)CSc2ccc(-c3nc4ccc(C)cc4[nH]3)cn2)s1 | 0 | 0 | 0 | 0 | 45 | 0 | 0 | 0
COC(=O)C(C)NC(=S)N1CCN(c2c(F)cc3c(=O)c(C(=O)O)cn(C4CC4)c3c2OC)CC1C (stereo unspecified) | 0 | 0 | 0 | 0 | 0 | 0 | - | -
CCN1C(=O)CC(C(=O)OC)=C1C | 0 | 0 | 0 | 0 | 0 | 0 | - | -
CC(=O)N1CCc2c(sc(NC(=O)C3COc4ccccc4O3)c2C(N)=O)C1 (stereo unspecified) | 0 | 0 | 0 | 0 | 0 | 0 | - | -
COc1ccc(NC(=O)c2cccc(N3C(=O)C4C5C=CC(C5)C4C3=O)c2)cc1Cl (stereo unspecified) | 0 | 0 | 0 | 0 | 0 | 0 | - | -
O=C(COC(=O)/C=C/c1ccc(Cl)cc1Cl)Nc1ccc2c(c1)OCCO2 | 0 | 0 | 0 | 0 | 0 | 0 | - | -
CCOC(=O)C1=C(CC)OC(N)=C(C#N)C1c1ccc(OC)cc1OC (stereo unspecified) | 0 | 0 | 0 | 0 | 0 | 0 | - | -
COc1ccc(/C=C/C(=O)c2c(C)nc3ccccn23)cc1 | 0 | 0 | 0 | 0 | 69 | 0 | 40 | 0
CCn1c(SCC(=O)NC2CCCCC2)nnc1-c1cccs1 | 0 | 0 | 0 | 0 | 0 | 0 | - | -
CCCC(=O)Nc1ccc2nc(SCC(=O)Nc3ccc(N4CCOCC4)c(Cl)c3)sc2c1 | 0 | 0 | 0 | 0 | 66.8 | 0 | 71.3 | 0
OCCNc1ncnc2c1c(-c1ccccc1)c(-c1ccccc1)n2Cc1ccco1 | 0 | 0 | 0 | 0 | 0 | 0 | - | -
O=C(Nc1cccc(S(=O)(=O)Nc2ccccc2F)c1)c1ccco1 | - | - | 0 | 0 | - | 0 | - | -
NC(=O)C1CCN(C(=O)COc2ccc3ccccc3c2)CC1 | 0 | 0 | 0 | 0 | 0 | 0 | - | -
COc1ccc(/C=N/n2c(-c3ccccc3)n[nH]c2=S)cc1 | 0 | 0 | 0 | 0 | 0 | 0 | - | -
Cc1ccc(N2C(=O)C3C4C=CC(C4)C3C2=O)cc1C (stereo unspecified) | 0 | 0 | 0 | 0 | 0 | 0 | - | -
CCOC(=O)[C@H]1[C@H]2COc3ccc(Cl)cc3[C@@H]2N2C(=O)c3ccc(Cl)cc3NC(=O)[C@@]12C | - | 0 | 0 | 0 | 77 | 0 | 82 | 0
SMILES | PfM18AAP inh | ZTA counter | PfGluPho inh | Apaf-1 inh | EBNA-1 inh | UBC13 polyUb | EBNA-1 inh conf | ZTA DNA inh trip
CCc1ccc(NC(=O)CCCNC(=O)Cn2cnc3sc(C)c(C)c3c2=O)cc1 | 0 | 0 | 0 | 0 | 61.8 | 0 | 30.6 | 0
CCOC(=O)c1c(C)[nH]c(C(=O)OCC(=O)Nc2ccc(OC)c(Cl)c2)c1C | 0 | 0 | 0 | 0 | 94 | 0 | 32 | 0
COc1cccc(CNc2ncnc3ccc(-c4c(C)noc4C)cc23)c1 | - | 0 | 0 | 0 | - | ? | - | -
COc1ccc(CNC(=O)Nc2ccc(C)cc2C)cc1 | 0 | 0 | 0 | 0 | 63.2 | 0 | 28.4 | 0
CC(C)CN1C(=O)c2ccc(NC(=O)c3cccs3)cc2C1=O | 0 | 0 | 0 | 0 | 0 | 0 | - | -
COc1cc(NC(=O)CSc2nc3ccccc3c(=O)n2C)ccc1NC(=O)c1ccco1 | 0 | 0 | 0 | 0 | 40 | 0 | 28 | 0
O=C(Nc1ccc(S(=O)(=O)N2CCC(C(=O)NC3CCCCC3)CC2)cc1)c1ccco1 | 0 | 0 | 0 | 0 | 38 | 0 | 34 | 0
Cc1ccc(-n2c(=O)c3ccc(C(=O)NCc4ccco4)cc3n(Cc3ccccc3C#N)c2=O)cc1 | 0 | 0 | 0 | 0 | 50 | 0 | 0 | 0
Cc1ccc(N2C(=O)CC(N(CCc3ccccc3)C(=S)Nc3ccc(N(C)C)cc3)C2=O)cc1 (stereo unspecified) | 0 | 0 | 0 | 0 | 56.8 | 0 | 0 | 0
O=C(COC(=O)c1cc(Br)ccc1O)Nc1ccc2c(c1)OCCO2 | - | 0 | 0 | 0 | 49 | 0 | 0 | 0
CCCCOc1ccc(C(=O)Nc2ccc(C)cc2[N+](=O)[O-])cc1 | 0 | 0 | 0 | 0 | 34 | 0 | 0 | 0
Cc1cc(C)nc(N/N=C2/CCSc3ccc(F)cc32)n1 | 0 | 0 | 0 | 0 | 0 | 0 | - | -
O=C(NNS(=O)(=O)c1cc(Cl)cc(Cl)c1)c1sccc1-n1cccc1 | 0 | 0 | 0 | 0 | 0 | 0 | - | -
O=C(Nc1ccc2c(c1)OCO2)C1CCN(c2ccc(S(=O)(=O)N3CCOCC3)cc2)CC1 | 0 | 0 | 0 | 0 | 29 | 0 | 0 | 0
CCCCN(C(=O)c1cccc(-n2cccc2)c1)c1c(N)n(Cc2ccccc2)c(=O)[nH]c1=O | - | 0 | - | 0 | 30.7 | 0 | 0 | 0
Cc1cccc(CN(Nc2ccccc2)c2ccccc2)n1 | - | - | 0 | - | - | - | - | -
COc1ccc(C(=O)Nc2ccc3c(c2)C(=O)NC3=O)cc1 | 0 | 0 | 0 | 0 | 32.8 | 0 | 0 | 0
CC1CCN(S(=O)(=O)c2ccc(NC(=O)Cn3nnc(-c4ccccc4)n3)cc2)CC1 | 0 | 0 | 0 | 0 | 30.1 | 0 | 0 | 0
O=c1[nH]c2cccc(Cl)c2c2ccccc12 | - | - | 0 | - | - | - | - | -
O=C(Nc1nc2ccccc2s1)c1ccc(F)cc1 | 0 | 0 | 0 | 0 | 0 | 0 | - | -
O=C(N/N=C/c1ccc(O)cc1)c1nc(-c2ccccc2)n(-c2ccccc2)n1 | 0 | 0 | 0 | 0 | 30.8 | 0 | 31.1 | 0
